Measurements reported in the EternaBench riboswitch data.

System: MS2 coat protein
Assay: apparent Kd, MS2 coat protein; higher = weaker binding; RNA-MaP array; FMN 200 µM where present
Method in brief: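 The apparent Kd is reported as the median of filtered per-cluster binding-curve fits. To get these curves, designs transcribed by stalled E. coli RNA polymerase on Illumina sequencing-chip clusters were titrated with SNAP-549-labelled MS2 coat protein from 0.7 or 1.5 nM, doubling to 3 µM. Titrations were run without and then with constant ligand in 100 mM Tris-HCl pH 7.5, 80 mM KCl, 4 mM MgCl2, BSA, DTT, yeast tRNA and Tween-20, and green signal was normalised to red-channel RNA signal and control-cluster median Fmax.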

[1] = designed as: OFF switch for flavin mononucleotide, no ligand
[2] = ligand present: flavin mononucleotide, designed as: OFF switch for flavin mononucleotide
[3] = designed as: ON switch for flavin mononucleotide, no ligand
[4] = ligand present: flavin mononucleotide, designed as: ON switch for flavin mononucleotide

Sequence | apparent Kd [1] | apparent Kd [2] | apparent Kd [3] | apparent Kd [4]
CAGUCUACAGGAUAUACAUGAGGAUCACCCAUGUGUAUUCACUUUCAGUAGUCUUUAUGUAGAAGGGUAGACUG | 0.0159 µM | 0.0267 µM |  | 
GUGGUCAGACAUGAGGAUCACCCAUGUGGAAUAAAUAAGGAAAAGGAUAUCGAAUAUAGGAUAUACGAGAAGGUUUGGUUGGUG |  |  | 0.0965 µM | 0.0988 µM
GUGGACGUCGUAGGAUAUGUAGGAUAUUCCUACAUGAGGAUCACCCAUGUUGACAUGGAAGAAGGACAGAAGGACGAUGUCCAU |  |  | 0.262 µM | 0.00451 µM
UGACUUAUAUAGAAGGGUAUGUGGGAAUUACAUGAGGAUCACCCAUGUUUUAUAGGAUAUGUAUAUAGUUUUUAAUCAAGUUUA | 0.0463 µM | 0.0377 µM |  | 
AGGUAAACCACAGGAUAUGGCUAGCAUAGCUAGCCAGAAGGGUGGUCGAAACCAUGUAAAUACAUGAGGAUCACCCAUGUAUCC |  |  | 0.566 µM | 0.0753 µM
CUUUUGGCAGGAUAUGCUUUUUUUGACAUGAGGAUCACCCAUGUGAUGCAGUUUGGGUUUGCAGAAGGGCCUGAGU | 0.0981 µM | 0.131 µM |  | 
CCCAUGUUAGGAUAUAUGGAAGGGCGGACGGGCGCCCUUAGGUAGAAGGAACAUGAGGAUCACCCAUGUAAUAA | 0.171 µM | 0.161 µM |  | 
GCUCGAUGCGCUGAGCACAUGAGGAUCACCCAUGUAAAAUAUCAGGAUAUUUACGUGCUUUAUGUAGAGAAGGGAUUAUCGAGC |  |  | 0.101 µM | 0.0414 µM
UCGUGAAGGACAGGAUAUGGACAUGAGGAUCACCCAUGUACAUGGGAAUGUAUACUGAAUUUGUACUAGAAGGGUUACAUAAAU | 0.0299 µM | 0.0206 µM |  | 
GCCUUACCGGUCAGGAUAUACACCCGUCACUCCUUGUAGAAGGGACAUGAGGAUCACCCAUGUACAUUACAUUC | 0.0272 µM | 0.0268 µM |  | 
GUGCUGGAGCUUUGCUUUAGUCGUACAUGAGGAUCACCCAUGUAGGAUAUGGUAGGCUUUGCUUACUAGAAGGAUAGAGUGGUC | 0.0403 µM | 0.0268 µM |  | 
GAUUCACAUGAGGAUCACCCAUGUGAGGAUAUAGUGCAGGAGGCGGAUAUCCACCUCUCUAGAAGGCACACGGG | 0.0218 µM | 0.0241 µM |  | 
GUGUACAGAGGAUAUACUUAUGGAGUUACGAAAGUAACUUCACAUGAGGAUCACCCAUGUAGAAGGCUGUACAC | 0.0273 µM | 0.031 µM |  | 
GGUUAUAUAACAUGAGGAUCACCCAUGUGAGUGGUCCGAAUAUAGGAUAUCCACACGAGAAGUGUGGAGAAGGAUAAUUUAUUA | 0.0407 µM | 0.206 µM |  | 
AUAUGAUAGAUAGGAUAUACUGUGGUUGAAUGUGUAGAAGGAUCGAUAGGGAAAUGUACAUGAGGAUCACCCAUGUUGUGGAUU |  |  | 0.0484 µM | 0.0399 µM
AACCUAUUACAGAAGGCCAGCUACAUGAGGAUCACCCAUGUCGAGUCAUGGAGGAUAUGUAGUAAUUUGCACGCGGGCGAGCAC |  |  | 0.0597 µM | 0.00705 µM
CAUGCCUGCACAGGAUAUCAUACAUGAGGAUCACCCAUGUCUAACAACACAUGAGAAGGGUGCAUGCCUGGGCGAAGUUUUGUG |  |  | 0.0243 µM | 0.00622 µM
CGGCAAGUCACAGGAUAUGGUGAUGUACAUGAGGAUCACCCAUGUCCGUCUUCUCUCACAAGAUGCCAGAAGGGUGACCUCCGG |  |  | 0.76 µM | 0.131 µM
AGAUGGCGAGGAUAUACAUGAGGAUCACCCAUGUGAAGAAUAAUAGUGAGGAAGAAAAGUAGAAGGCGCUGUCA | 0.0455 µM | 0.209 µM |  | 
GGUGCGUUUGUGAGGAUAUGCUGGUCCUUGGUUCCGCAGAAGGCACAUGAGGAUCACCCAUGUGGUGUCGUACC | 0.195 µM | 0.373 µM |  | 
GGAAUUAAGGGAGGAUAUAGGCGACAUGAGGAUCACCCAUGUACGGAGGGCUCUUCCCGUGUUCACUAGAAGGCCCAUGUUACC | 0.0165 µM | 0.0737 µM |  | 
CGUGUCGUAUGAGGAUAUGGUCAGCUUUGCUGACCAGAAGGCAUGUCAAUAGACAUGAGGAUCACCCAUGUAGUAAAGACACGA |  |  | 0.378 µM | 0.0406 µM
GUAAAUCAUGUAGGAUAUGCAUGGCGAAGCUACGCAGAAGGACAUGAGGAUCACCCAUGUUAUAGCUACCCAGUUCGGUGGCAA | 0.102 µM | 0.22 µM |  | 
UUAUGAUAGAUAGGAUAUACAUUGGAUUUAAAAGUAGAAGGAUCAAGUGGGAAAUGAACAUGAGGAUCACCCAUGUAAUAGGUU |  |  | 0.109 µM | 0.0786 µM
GUAGCAUACCGAGGAUAUCUAUACCGGAAACGGACAUGAGGAUCACCCAUGUGGCGAAAGCCUUGGGAGAAGGCGGAAUGCUAC |  |  | 0.0208 µM | 0.0116 µM
UGUGGACAUGAGGAUCACCCAUGUGAGGAUAUGGUCUGGAUACACUUGAGCUCGGCAUCCAGAAGGCGCGUGGC | 0.0859 µM | 0.0714 µM |  | 
UGUGUGAGACAGGAUAUGCCGGUUGUGUUACUGGUAGAAGGGUCUACAUGAGGAUCACCCAUGUGGCCGGCCGG | 0.152 µM | 0.154 µM |  | 
GGGCUGUCAGGAUAUCGCGCGCGCGCGGAAAUGUGUGUGUGUGAGAAGGGACAUGAGGAUCACCCAUGUGGCCC | 0.0356 µM | 0.0368 µM |  | 

Sequence | apparent Kd [1] | apparent Kd [2] | apparent Kd [3] | apparent Kd [4]
CAACUCGGAGGAUAUAGCUGUUCUAACAUGAGGAUCACCCAUGUGCAGUUCCUUGUUAGGCUAGAAGGCCGGUAUA | 0.0406 µM | 0.0991 µM |  | 
GCAUAUCAGGGAGGAUAUGACAUGAGGAUCACCCAUGUAAUUAUGGCUCUGUCAGAAGGCCCAUCGUCACUAUAGCGACGAGAA | 0.587 µM | 0.0169 µM |  | 
UGAUAGGACAGAGGAUAUGCGUAUAGUUAUCUCUACAUGAGGAUCACCCAUGUAGAAGGCUGUCCUAUCUAAGUCGGAAACGAC | 0.00535 µM | 0.00522 µM |  | 
GGUGAGCAAGGAUAUACAUGAGGAUCACCCAUGUGAGAUGCGCAGGGCCCGAUGAUAGGUAGAAGGUGCGUCAC | 0.0345 µM | 0.0728 µM |  | 
AUGUGGUGCGUAGGAUAUCAUUAAAGAAAACCCUGAGAAGGACGUGAGGACAUGAGGAUCACCCAUGUGGAUCACCCAUGUCAU | 0.32 µM | 0.285 µM |  | 
CUGAUGUGAGGAUAUCGGGCUACAGCCCUGCUGCUAGCAAACGAGAAGGCACAUGAGGAUCACCCAUGUGAUAG | 0.0216 µM | 0.0243 µM |  | 
UUACAUACAAAGGUACAUGAGGAUCACCCAUGUUUAUUGGGAAGAAGGGUAACAGUAUUACAUAUAUAGGAUAUUUCACAAAUG |  |  | 0.0906 µM | 0.0698 µM
GACAUGAGGAUCACCCAUGUCCAUGCAAAAGUAGUUGAGACCAGAAGGACCGUGCGGAGUGCAGGGUAGGAUAUGGAGCCCUCA |  |  | 0.0283 µM | 0.00734 µM
UUGGCGACGUAGAAGGGUGACAUGAGGAUCACCCAUGUGCCGAUAUUUCUCGAGAUAUGUCGGCCACAGGAUAUACGUGCCAUC |  |  | 0.0593 µM | 0.0319 µM
GUGGUCAGACAUGAGGAUCACCCAUGUGGAAUAAAUAAGGAAAAGGAUAUGGAAUAUAGGAUAUACCAGAAGGUUUGGUUGGUG |  |  | 0.105 µM | 0.127 µM
ACAAGCUCACAUGAGGAUCACCCAUGUGGUCGCUAAUAUACCAGAAGGGUGGGUCCUAAUGAUGUACAGGAUAUGGAGUAGGCG |  |  | 0.196 µM | 0.062 µM
CUGGGCGGUUUGCCCACACUGUCACAGGAUAUGCCCAAAACAUGAGGAUCACCCAUGUCAAAUACGCAGAAGGGUGAUCGGAAC |  |  | 0.107 µM | 0.0625 µM
CUAUUGCUAACAGGAUAUAUGAGUCCUACAUGAGGAUCACCCAUGUAGGUGAUCAGCCGUGAUUAGUAGAAGGGUUAGCAAUAG |  |  | 0.0123 µM | 0.00691 µM
CAUACACAUGAGGAUCACCCAUGUGAGGAUAUGCGUACGUUGUCAGUAGGCGACGUGCGCAGAAGGCGCGUGUU | 0.0605 µM | 0.0477 µM |  | 
AGUCGGAGCAGAGGAUAUAUACAUGAGGAUCACCCAUGUAAAUGAAUAAGCUGGAAACAGCAUGUAUAGAAGGCUGCUCCGACA | 0.0456 µM | 0.125 µM |  | 
CGAACUAAGUAGAAGGCUGUCUUAAAAUAGGACAGAGGAUAUACAUGAGGAUCACCCAUGUACUCCUUUAAUAAGUUUGAAAUA | 0.00584 µM | 0.00648 µM |  | 
UACAGACAUGAGGAUCACCCAUGUAAGGAUAUCGGUACUAAUGGUAUAAUCUACUUAGCGAGAAGGUACAGUGU | 0.0339 µM | 0.0305 µM |  | 
ACCAUUUACUAAUUGUCUAUACAUGAGGAUCACCCAUGUUAUGAGGAUAUCGUCGUGAAACACGACGAGAAGGCAUAGCAUUCG | 0.0672 µM | 0.229 µM |  | 
UUGGACGUCGUAGGAUAUGUAGGAUUUUCCUACAUGAGGAUCACCCAUGUUGAAAUGGAAGAAGGACAGAAGGACGAUGUCCAU |  |  | 0.139 µM | 0.0162 µM
AUUAUGAAGCAGUUAUAACUCUAAACAUGAGGAUCACCCAUGUAGGAUAUCAGCACGAUAAGUGCUGAGAAGGACAUCUGCUUC | 0.0153 µM | 0.0184 µM |  | 
ACUGAAGUCACAGGAUAUCAUAUGCCGGCACAUUGAGAAGGGUGACUGGGCUACAUGAGGAUCACCCAUGUGCCGUCGUAACAA |  |  | 0.0298 µM | 0.0369 µM
CCACGUCACAUCUACAUGAGGAUCACCCAUGUCAAAAGACAUGAGGAUAUGCAUCCUAAUUGGAUGCAGAAGGCAUGGACGUGG |  |  | 0.972 µM | 0.0697 µM
GACUUGUUAGGAUAUCUUACAUUUGCAUCAUAGUAACCAUUGGAGAAGGGACAUGAGGAUCACCCAUGUUUGGA | 0.0316 µM | 0.0301 µM |  | 
GUCAGCUCGUGAGGAUAUACAACACUGCUUCGGCAGUGUAUAAAGAUCACAUGAGGAUCACCCAUGUAGAAGGCACGAGCUGAU | 0.0152 µM | 0.213 µM |  | 
ACAAGAUCAGGAUAUACAUGAGGAUCACCCAUGUAUAUCAAAAAGGGACUUUCUUAAUGUAGAAGGGAUCUUGU | 0.0133 µM | 0.0128 µM |  | 
AAGAACAACCAGAAGGCAAGGCAAACAUGAGGAUCACCCAUGUAAUAUUUGAGGAUAUGGGUUCGACGUGGUCUAAAGUCAGGU |  |  | 0.12 µM | 0.0141 µM
CAGGACAGAGGAUAUACAUAGAUACAGAUUCAUGUAGAACUACAUGAGGAUCACCCAUGUAGAAGGCUGUCCUG | 0.0295 µM | 0.3 µM |  | 
